# Source: PubChem
# NTR1 agonist: agonists of human NTR1, primary screen, imaging, U2OS cells, beta-arrestin-GFP, high content | NTR1-U2OS beta-arrestin-GFP spot imaging, agonist mode | Neurotensin receptor type 1 (Homo sapiens), P30989 | activation, % at 20 µM | 330,000 tested, 0.17% active | AID 493036, 2011;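 active = activation at or above 40% of the spot to cytoplasm intensity ratio, with at least 20 cells analyzed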;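 also: 0% = DMSO without peptide and 100% = 100 nM NTR1 peptide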
# TAAR1 antagonist: human TAAR1 antagonists, primary screen, Fluo-8 calcium fluorescence, CHO RD-HGA16 cells; 360,000 tested, 1.5% active; antagonist; AID 624466, 2012; inhibition, % at 3 µM;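 active = inhibition above a per-plate cutoff, the mean inhibition of test compounds on that plate plus 3 SD, cut at about 49% in these data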;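 also: 0% = DMSO plus EC80 beta-PEA response and 100% = DMSO alone without agonist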
#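 Material: CHO RD-HGA16 cells bearing hTAAR1; compound dosing: one-point dosing, 3 µM nominal final; schedule: dye loading 75 min at 37 °C, then 30 min room temperature; measured by: calcium fluorescence with Fluo-8; control set: vehicle and agonist controls; replication: n of 1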
# CHO parental Ca: ATP-evoked calcium signal inhibitors, parental CHO, primary screen, counter-screen for OX1R antagonist project, cell-based, fluorescence, Fluo-8 calcium dye. parental CHO-K1, ATP-induced calcium, Fluo-8 fluorescence. inhibition, % at 5.6 µM. AID 463079, 2010. 330,000 tested, 0.63% active;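 active = inhibition above that plate's mean sample inhibition plus 3 SD, cut at about 26% in these data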;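 also: 0% = ATP-challenged DMSO wells and 100% = DMSO wells without ATP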
#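 Material – parental CHO cells · Reagent – ATP stimulus · Compound – single nominal dose of 5.6 µM per compound · Detection – Fluo-8 fluorescence · Read-out basis – percent inhibition of calcium signal · Controls – ATP-challenged DMSO wells low, unchallenged DMSO wells high · Repeats – no replicates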
# TAAR1 agonist: human TAAR1 agonists, primary screen, Fluo-8 calcium fluorescence, CHO RD-HGA16 cells; activation, % at 3 µM; Trace amine-associated receptor 1 (Homo sapiens), Q96RJ0; 360,000 tested, 0.99% active; vehicle wells 0%, saturating PEA agonist 100%;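 active = activation above the mean activation of all test compounds in the run plus 3 SD, cut at about 38% in these data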
#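 Benchmarks: low control DMSO, high control PEA (EC100); System: CHO RD-HGA16 cells carrying human TAAR1 plus Gα16; Detection: Fluo-8 fluorescence, 5 s baseline then 140 s kinetic read; Schedule: 17-24 h plating, Fluo-8 75 min 37 °C, 30 min RT; Read-out basis: % activation from peak over basal fluorescence ratio, DMSO-to-PEA scaled.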
# OX1R antag-1: antagonists of human orexin 1 receptor (OX1R); Orexin/Hypocretin receptor type 1 (Homo sapiens), O43613; OX1R-expressing cells, FRET antagonist read-out; inhibition, % at 6.6 µM; 330,000 tested, 1.8% active; AID 485270, 2010; in the data active = inhibition mostly above about 38%, no sharp cut-off; inactive = mostly below about 40%;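 also: 0% = agonist challenge alone and 100% = reference antagonist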
# Target sequence (O43613 whole entry, looked up): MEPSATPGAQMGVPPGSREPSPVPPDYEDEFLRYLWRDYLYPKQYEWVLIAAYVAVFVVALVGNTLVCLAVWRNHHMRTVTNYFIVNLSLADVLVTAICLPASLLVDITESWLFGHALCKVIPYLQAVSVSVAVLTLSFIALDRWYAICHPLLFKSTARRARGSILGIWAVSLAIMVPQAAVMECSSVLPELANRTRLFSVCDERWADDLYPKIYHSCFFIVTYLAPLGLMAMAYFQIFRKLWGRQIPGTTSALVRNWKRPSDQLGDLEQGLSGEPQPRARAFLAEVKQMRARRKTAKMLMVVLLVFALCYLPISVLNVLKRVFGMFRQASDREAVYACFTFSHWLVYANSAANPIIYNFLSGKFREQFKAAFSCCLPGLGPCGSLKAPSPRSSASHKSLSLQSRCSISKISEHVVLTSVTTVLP
# OX1R antag-2: OX1R (HCRTR1) antagonists, primary screen, fluorescence, CHO/OX1R cells, Fluo-8 calcium, orexin A; Fluo-8 calcium fluorescence; inhibition, % at 5 µM; 330,000 tested, 0.43% active;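 active = inhibition above its plate's threshold, mean inhibition of all tested compounds on the plate plus 3 SD, cut at about 37% in these data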;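 also: 0% = orexin A challenge wells and 100% = SB-334867-A antagonist wells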
# TAAR1 ag confirm: human TAAR1 agonists, retest of hits, confirmation, Fluo-8 calcium fluorescence, CHO RD-HGA16 cells | shares compounds with TAAR1 agonist | AID 651783, 2012 | 2,400 tested, 82% active | activation, % at 3 µM | scaled: DMSO 0%, maximal phenethylamine 100%;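 active = activation above a cutoff set at the run's mean compound activation plus 3 SD, cut at about 39% in these data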
# Ga16 ag counter: nonselective calcium mobilization agonists, CHO-Ga16 cells, counter-screen for hTAAR1 agonist project, cell-based, fluorescence, CHO-Ga16 parental line | shares compounds with TAAR1 agonist | Fluo-8 calcium fluorescence; normalized to maximal ATP response, DMSO zero | activation, % at 3 µM | 2,400 tested, 50% active;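 active = activation above the run cutoff, the mean activation over all tested wells plus 3 SD, cut at about 12% in these data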;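 also: 0% = DMSO wells and 100% = maximal ATP response on the peak over basal ratio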
# TAAR1 desens: TAAR1 desensitization by agonist hits, confirmation, counter-screen for TAAR1 agonist project, cell-based, fluorescence, tachyphylaxis; shares compounds with TAAR1 agonist; CHO RD-HGA16 hTAAR1, Fluo-8 calcium, beta-PEA response inhibition; inhibition, % at 3 µM; 2,400 tested, 46% active; AID 651951, 2012;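 active = inhibition above the run cutoff, the mean inhibition of all test compounds plus 3 SD, cut at about 49% in these data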;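 also: beta-PEA stimulus applied at its EC80; loss of beta-PEA calcium signal after compound pretreatment read as receptor desensitization; 0% = DMSO with beta-PEA at EC80 and 100% = DMSO alone without agonist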
# Ga16 nonsel ant: inhibition of ATP-evoked calcium response in CHO-Ga16 cells, counter-screen for TAAR1 agonist project, cell-based, fluorescence. shares compounds with TAAR1 agonist. CHO-Ga16 ATP-induced calcium, Fluo-8 fluorescence. inhibition, % at 3 µM. 2,400 tested, 39% active. AID 651952, 2012;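 active = inhibition above the plate's mean compound inhibition plus 3 SD, computed per plate, cut at about 22% in these data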;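 also: 0% = EC80 ATP with DMSO and 100% = DMSO wells without ATP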
# An asterisk follows results filed as active; nt = not tested or not shown. A selection: hits, their analogues and other compounds. The true share with any hit is near 4%.
SMILES,NTR1 agonist,TAAR1 antagonist,CHO parental Ca,TAAR1 agonist,OX1R antag-1,OX1R antag-2,TAAR1 ag confirm,Ga16 ag counter,TAAR1 desens,Ga16 nonsel ant
Cc1ccc(C(=O)Nc2nc(C(N)Cc3ccc(C(F)(F)F)cc3)cs2)cc1 (stereo unspecified),nt,44,nt,65*,nt,nt,52*,29*,45,43*
C=CC[C@@H](CC(=O)N[C@H](CO)Cc1ccccc1)C(=O)N[C@H](COC(=O)[C@H](CC=C)CC(=O)OC(C)(C)C)Cc1c[nH]c2ccccc12,nt,34,nt,21,nt,nt,nt,nt,nt,nt
COc1ccc(CN2C[C@@]3(O)CC[C@@H](O)[C@@H](OC)[C@@H]3[C@@](C)(O)[C@@H]2CC=C(C)C)cc1,nt,-19,nt,1,nt,nt,nt,nt,nt,nt
CN(C)c1ccc(C(=O)NCC2CCN(C(=O)C(=O)c3cccs3)CC2)cc1,nt,-4,nt,0,nt,nt,nt,nt,nt,nt
Fc1ccc(Nc2nc(NCc3ccco3)c3ccccc3n2)cc1,36,43,9,70*,4,17,40*,23*,49*,39*
Cc1ccc(OC(C)C(=O)Nc2ccc(S(=O)(=O)N3CCOCC3)cc2)cc1 (stereo unspecified),2,26,10,66*,0,11,77*,51*,42,33*
CCn1cc(CN2CCCC(C(=O)Nc3ccc(-c4cscn4)cc3)C2)c(C)n1 (stereo unspecified),0,-15,-6,0,1,-5,nt,nt,nt,nt
COc1ccc(C)cc1S(=O)(=O)N1CCN(C(=O)c2ncoc2-c2cccc(F)c2)CC1,-1,9,-18,1,18,-14,nt,nt,nt,nt
C=CCN=C1NC(c2ccc(Cl)cc2)C(C(=O)OC)=C(C)N1Cc1cccc(C(F)(F)F)c1 (stereo unspecified),nt,75*,nt,65*,nt,nt,76*,47*,89*,72*
O=C(Nc1cccc2ccccc12)c1ccc(Br)o1,nt,3,nt,3,nt,nt,nt,nt,nt,nt
O=C(NNC(=O)c1ccc(NC(=O)c2ccccc2)cc1)c1ccccc1,1,16,-3,61*,12,-22,22,0,14,3
CC(=O)Nc1ccc(NC(=S)NC(=O)c2oc3ccccc3c2C)cc1,3,-2,-14,1,19,-5,nt,nt,nt,nt
CCn1cnc2cc(NCc3ccc(N(C)C)cc3)ccc21,0,-31,-13,2,17,-13,nt,nt,nt,nt
CCOC(=O)c1[nH]c(C)c(C(=O)OCC)c1C,-2,-29,-17,-2,15,-8,nt,nt,nt,nt
Cc1cc(C)c2c(=O)n(CC(=O)Nc3ccc(Cl)cc3)sc2n1,1,80*,56*,87*,10,45*,100*,61*,87*,68*
Cc1ccccc1OCCCN1CCC(C(O)(c2ccccc2)c2ccccc2)CC1,nt,34,nt,37*,nt,nt,51*,19*,38,26*
Cc1ccc(C)c(N2CN(CCC3=CCCCC3)CNC2=S)c1,2,23,-13,59*,6,-23,53*,1,59*,14
N#Cc1nc(-c2ccc(Cl)cc2)oc1NCCc1ccccn1,0,-10,-2,45*,8,-13,8,7,22,16
Cc1ccc(-n2c(SCC(N)=O)nnc2-c2ccc(S(=O)(=O)N3CCCCC3)cc2)c(C)c1,1,13,-2,38*,10,-15,29,16*,32,34*
Cc1cc(C)c(S(=O)(=O)N2CCN(C(=O)C3CCCO3)CC2)c(C)c1 (stereo unspecified),1,3,-7,2,8,-9,nt,nt,nt,nt
CC(C)c1cccc(-c2ccc3c(c2)S(=O)(=O)c2cccc(C(=O)NCc4ccccc4Cl)c2C3=O)c1,4,nt,-17,nt,5,-9,nt,nt,nt,nt
O=C(CN1C2CCCC1CC(NC(=O)c1ccccc1)C2)Nc1ccccc1 (stereo unspecified),0,-28,-23,0,19,-26,nt,nt,nt,nt
CCOc1ccc(-c2c(C(=O)N/N=C/c3ccsc3)nnn2-c2nonc2N)cc1,6,21,-31,119*,8,-53,111*,74*,23,10
CCOC(=O)N[C@@H](Cc1cccnc1)C(=O)N1CCC[C@H]1C(=O)NCCc1ccccc1Cl,nt,61*,nt,67*,nt,nt,89*,5,86*,5
Clc1cccc(Cl)c1CSc1nnc(-c2ccncc2)s1,13,79*,0,117*,14,-7,128*,117*,100*,75*
SMILES,NTR1 agonist,TAAR1 antagonist,CHO parental Ca,TAAR1 agonist,OX1R antag-1,OX1R antag-2,TAAR1 ag confirm,Ga16 ag counter,TAAR1 desens,Ga16 nonsel ant
CC(=NCCc1ccccc1)C1=C(O)CSC1=O,-1,75*,-12,93*,39,-23,84*,0,56*,6
COCCSc1ccccc1C(=O)N1CCc2ccccc21,1,-19,nt,0,nt,nt,nt,nt,nt,nt
CCOC(=O)C1=CCN(S(=O)(=O)c2cccc(Cl)c2)C1c1ccc(Cl)c(Cl)c1 (stereo unspecified),nt,17,nt,1,nt,nt,nt,nt,nt,nt
O=C(c1ccco1)N1CCN(C(=O)N2CCCCC2)CC1,0,19,6,2,13,-1,nt,nt,nt,nt
COc1ccc(OC)c(CN2C(=O)c3ccccc3C2c2nnnn2-c2c(C)cccc2C)c1 (stereo unspecified),nt,-21,nt,0,nt,nt,nt,nt,nt,nt
O=C(CCc1c[nH]c2ccccc12)Nc1ccc(Oc2cccnc2)cc1,nt,12,nt,0,nt,nt,nt,nt,nt,nt
